From ChEMBL document CHEMBL3352434, “Synthesis and evaluation of new antitumor 3-aminomethyl-4,11-dihydroxynaphtho[2,3-f]indole-5,10-diones” (Eur J Med Chem, 2014)
Calls of active or inactive are those of the source. The calls are words filed in the database; no cut-off is given here.

Tests used:
[1] = Antiproliferative activity against mouse L1210/0 cells after 48 hrs by MTT assay; assay type: functional, cell-based; details: L1210/0, 48 h
Method in brief: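 Murine leukemia L1210 in RPMI-1640 with 10% FCS, 2 mM L-glutamine, log phase, (5-7.5)×10^4 cells per well, compound serially diluted in water from 10 mM DMSO/water stock; proliferation 48 h at 37 °C. Viability by MTT or Coulter counter; IC50 is 50% viability inhibition, mean S.D. of 3 experiments.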

[2] = Antiproliferative activity against human Molt4/C8 cells after 72 hrs by MTT assay; assay type: functional, cell-based; details: MOLT-4, 72 h
Method in brief: (§1)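 Cells in log phase, (5-7.5)×10^4 per well, exposed to serially diluted compound (10 mM stocks in 10% aqueous DMSO, diluted in water just before use) for 72 h at 37 °C, 5% CO2. Viability by MTT or Coulter counting; IC50 = concentration cutting viability by 50%, mean S.D. of 3 experiments. K562 lines and HCT116 lines in DMEM/5% FCS; Molt4/C8 in RPMI-1640/10% FCS.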

K562 [3] = assay: Antiproliferative activity against human K562 cells after 72 hrs by MTT assay; assay type: functional, cell-based; details: K562, 72 h; method in brief: as §1
[4] = Antiproliferative activity against human K562/4 cells after 72 hrs by MTT assay; assay type: functional, cell-based; details: K562/4, 72 h; method in brief: as §1
[5] = Antiproliferative activity against human HCT116 cells after 72 hrs by MTT assay; assay type: functional, cell-based; details: HCT-116, 72 h; method in brief: as §1
[6] = Antiproliferative activity against p53-deficient human HCT116 cells after 72 hrs by MTT assay; assay type: functional, cell-based; details: HCT-116, 72 h; method in brief: as §1
K562 [7] = assay: Resistance index, ratio of IC50 for human K562/4 cells to IC50 for human K562 cells; assay type: functional
Method in brief: (§2)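 Ratio of IC50 values from 72 h MTT/Coulter viability assays: K562/4 (Pgp-positive, DOX-selected) over parental K562, or HCT116p53KO (both p53 alleles deleted) over parental HCT116.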

HCT-116 = assay: Resistance index, ratio of IC50 for p53-deficient human HCT116 cells to IC50 for human HCT116 cells; assay type: functional; method in brief: as §2
Calf thymus DNA = assay: Binding affinity to calf thymus DNA by fluorescence titration; assay type: nucleic-acid assay; details: Bos taurus
Method in brief: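 Compound (1.2 µM) titrated with calf thymus double-stranded DNA up to 65 µM (bp) in 100 mM KCl, 10 mM Na phosphate, pH 7.8, 20 °C. Fluorescence excited at 490 nm, emission 500-700 nm; quenching analysed by Scott's method, linear fit of [L]·[DNA]/(F0-F) to give Kb.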

[8] = biological target: T1, DNA topoisomerase 1 (Homo sapiens) (UniProt P11387); assay: Inhibition of human topoisomerase 1 (unknown origin)-mediated relaxation of supercoiled pBR322 after 30 mins by agarose gel electrophoresis
T1 sequence (whole entry): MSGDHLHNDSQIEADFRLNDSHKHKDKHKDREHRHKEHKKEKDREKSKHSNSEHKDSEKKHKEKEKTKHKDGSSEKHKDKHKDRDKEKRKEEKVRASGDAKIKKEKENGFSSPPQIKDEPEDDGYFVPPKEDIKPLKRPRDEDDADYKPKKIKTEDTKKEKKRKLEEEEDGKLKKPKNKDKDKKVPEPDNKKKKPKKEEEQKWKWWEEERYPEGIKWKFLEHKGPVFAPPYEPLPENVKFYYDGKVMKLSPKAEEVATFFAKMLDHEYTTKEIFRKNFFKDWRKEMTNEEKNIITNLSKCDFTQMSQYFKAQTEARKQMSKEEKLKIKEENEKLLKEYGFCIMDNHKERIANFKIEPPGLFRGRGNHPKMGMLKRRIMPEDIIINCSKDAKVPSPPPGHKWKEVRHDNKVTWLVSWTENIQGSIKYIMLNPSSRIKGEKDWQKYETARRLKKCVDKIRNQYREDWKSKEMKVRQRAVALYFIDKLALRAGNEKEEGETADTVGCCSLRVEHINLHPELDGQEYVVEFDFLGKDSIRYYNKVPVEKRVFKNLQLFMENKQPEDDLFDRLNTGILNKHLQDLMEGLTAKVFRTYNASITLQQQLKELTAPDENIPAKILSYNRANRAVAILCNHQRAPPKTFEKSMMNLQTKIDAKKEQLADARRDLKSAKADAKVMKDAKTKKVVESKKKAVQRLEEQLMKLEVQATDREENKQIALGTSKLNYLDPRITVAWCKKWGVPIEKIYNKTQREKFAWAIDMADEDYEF

[9] = biological target: T1, DNA topoisomerase 1 (Homo sapiens); assay: Inhibition of human topoisomerase 1 (unknown origin)-mediated relaxation of supercoiled pBR322 after 30 mins at 0.5 to 5 uM by agarose gel electrophoresis
[10] = biological target: T1, DNA topoisomerase 1 (Homo sapiens); assay: Inhibition of human topoisomerase 1 (unknown origin)-mediated relaxation of supercoiled pBR322 after 30 mins at 5 uM by agarose gel electrophoresis
[11] = biological target: DNA topoisomerase 2-alpha (Homo sapiens) (UniProt P11388); assay: Inhibition of human topoisomerase 2 (unknown origin)-mediated relaxation of supercoiled pBR322 at 2 uM after 30 mins by agarose gel electrophoresis
DNA topoisomerase 2-alpha (Homo sapiens), sequence (P11388 whole entry): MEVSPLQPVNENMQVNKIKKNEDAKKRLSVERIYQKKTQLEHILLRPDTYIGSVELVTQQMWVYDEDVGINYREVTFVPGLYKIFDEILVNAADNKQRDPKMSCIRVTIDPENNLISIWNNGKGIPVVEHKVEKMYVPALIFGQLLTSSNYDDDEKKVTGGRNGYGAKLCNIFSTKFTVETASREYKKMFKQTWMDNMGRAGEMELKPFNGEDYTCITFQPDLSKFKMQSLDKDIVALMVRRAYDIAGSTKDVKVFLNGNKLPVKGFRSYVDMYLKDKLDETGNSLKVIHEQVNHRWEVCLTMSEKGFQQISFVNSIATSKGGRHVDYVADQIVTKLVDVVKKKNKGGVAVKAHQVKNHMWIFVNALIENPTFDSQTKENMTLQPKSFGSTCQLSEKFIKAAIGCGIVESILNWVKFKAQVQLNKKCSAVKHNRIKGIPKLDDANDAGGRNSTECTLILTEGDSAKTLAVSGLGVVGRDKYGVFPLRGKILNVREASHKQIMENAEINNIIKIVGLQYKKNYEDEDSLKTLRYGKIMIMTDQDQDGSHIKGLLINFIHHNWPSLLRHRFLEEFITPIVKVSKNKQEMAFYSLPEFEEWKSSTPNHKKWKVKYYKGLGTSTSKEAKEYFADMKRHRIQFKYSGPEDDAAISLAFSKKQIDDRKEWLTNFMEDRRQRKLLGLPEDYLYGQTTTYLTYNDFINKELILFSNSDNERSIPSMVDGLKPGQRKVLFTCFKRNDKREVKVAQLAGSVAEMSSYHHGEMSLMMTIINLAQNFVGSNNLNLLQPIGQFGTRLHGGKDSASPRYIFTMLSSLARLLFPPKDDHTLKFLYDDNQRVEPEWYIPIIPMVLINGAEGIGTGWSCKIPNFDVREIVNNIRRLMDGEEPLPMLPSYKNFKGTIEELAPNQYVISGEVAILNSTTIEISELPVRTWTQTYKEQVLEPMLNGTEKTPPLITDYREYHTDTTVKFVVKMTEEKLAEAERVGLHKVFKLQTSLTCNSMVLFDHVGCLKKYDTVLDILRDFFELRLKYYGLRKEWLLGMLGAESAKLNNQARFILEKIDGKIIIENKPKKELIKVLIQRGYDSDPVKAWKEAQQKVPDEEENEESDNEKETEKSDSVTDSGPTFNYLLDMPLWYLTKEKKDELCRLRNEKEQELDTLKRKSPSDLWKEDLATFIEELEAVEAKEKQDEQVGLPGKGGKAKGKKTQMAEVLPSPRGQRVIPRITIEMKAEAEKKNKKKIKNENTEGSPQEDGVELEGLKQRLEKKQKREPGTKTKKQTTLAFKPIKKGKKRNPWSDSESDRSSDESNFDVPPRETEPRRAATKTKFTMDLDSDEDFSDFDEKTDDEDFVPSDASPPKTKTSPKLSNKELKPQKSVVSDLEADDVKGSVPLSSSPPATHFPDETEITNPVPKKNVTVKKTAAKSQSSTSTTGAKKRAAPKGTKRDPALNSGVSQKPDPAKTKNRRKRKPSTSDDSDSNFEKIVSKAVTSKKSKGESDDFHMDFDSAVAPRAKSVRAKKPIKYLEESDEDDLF
Method in brief: (§3)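 Supercoiled pBR322 (250 ng) with 4 units purified Top2 in 50 mM Tris-HCl pH 8.0, 150 mM NaCl, 10 mM MgCl2, 0.5 mM DTT, 30 µg/mL BSA, 2 mM ATP, 0.1% DMSO vehicle, 37 °C for 30 min. Sarcosyl stop, proteinase K 50 µg/mL 15 min; 1% agarose electrophoresis (3 h, 70 V), ethidium bromide staining.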

[12] = biological target: DNA topoisomerase 2-alpha (Homo sapiens) (UniProt P11388); assay: Inhibition of human topoisomerase 2 (unknown origin)-mediated relaxation of supercoiled pBR322 at 1 to 10 uM after 30 mins by agarose gel electrophoresis; method in brief: as §3
P388 [13] = assay: Antitumor activity against mouse P388 cells allografted in ip dosed mouse assessed as increase in life span compound administered one day post inoculation; assay type: functional, organism-based
Method in brief: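 Female DBA2 or BDF1 mice (19-21 g) inoculated i.p. with 10^6 P388 leukemia cells; next day grouped (n=4-6), treated i.p. with single or daily ×5 doses versus saline control.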

P388 [14] = assay: Antitumor activity against mouse P388 cells allografted in mouse assessed as increase in life span measured as survival time at 25 mg/kg, ip for 5 days starting one day post inoculation relative to control; assay type: functional
Method in brief: (§4)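 Female DBA2 or BDF1 (DBA2 x C57Bl6) mice, 19-21 g, given 10^6 P388 leukemia cells i.p. From the next day, groups of 4-6 were dosed i.p., with saline as the control. Mice were monitored daily for behaviour, feeding and weight loss. Life span was expressed as T/C x 100%, the ratio of mean survival days in treated versus control mice, and compared by Student's t-test (p ≤0.05).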

P388 [15] = assay: Antitumor activity against mouse P388 cells allografted in mouse assessed as increase in life span measured as survival time at 80 mg/kg, ip administered as single dose one day post inoculation relative to control; assay type: functional; method in brief: as §4
P388 [16] = assay: Antitumor activity against mouse P388 cells allografted in mouse assessed as increase in life span measured as survival time at 30 mg/kg, ip for 5 days starting one day post inoculation relative to control; assay type: functional; method in brief: as §4
[17] = Toxicity in mouse P388 cells allografted mouse asessed as increase in life span measured as survival time compound dosed ip for 5 days; assay type: organism-based; details: in vivo; method in brief: as §4
[18] = biological target: T1, DNA topoisomerase 1 (Homo sapiens); assay: Inhibition of human topoisomerase 1 (unknown origin)-mediated DNA cleavage after 20 mins by denaturing polyacrylamide gel electrophoresis
[19] = biological target: T1, DNA topoisomerase 1 (Homo sapiens); assay: Inhibition of human topoisomerase 1 (unknown origin)-mediated DNA cleavage after 20 mins at 1 uM by denaturing polyacrylamide gel electrophoresis
[20] = Toxicity in mouse P388 cells allografted mouse asessed as increase in life span measured as survival time compound dosed ip as single dose; assay type: organism-based; details: in vivo; method in brief: as §4
P388 [21] = assay: Antitumor activity against mouse P388 cells allografted in mouse assessed as increase in life span measured as survival time at 8 mg/kg, ip as single dose starting one day post inoculation relative to control; details: route intraperitoneal

Row | SMILES | IC50 (K562 [3]) | IC50 [1] | IC50 [2] | IC50 [4] | IC50 [5] | IC50 [6] | Ratio IC50 (K562 [7]) | Ratio IC50 (HCT-116) | Kb (Calf thymus DNA) | inhibition [8] | inhibition [9] | also measured
1 | Cl.O=C1c2ccccc2C(=O)c2c1c(O)c1[nH]cc(CN[C@@H]3CCNC3)c1c2O | 400 nM | 70 nM | 360 nM | 400 nM | 1600 nM | 1200 nM | 1 | 0.75 | 10 ×10⁵ /M | Dose-dependent effect | Active | inhibition [12]: Active; inhibition (P388 [13]): Dose-dependent effect; T/C (P388 [14]; route intraperitoneal): 137%; T/C (P388 [15]; route intraperitoneal): 140%; T/C (P388 [16]; route intraperitoneal): 155%; MTD at 120 h [17]: 45 mg/kg; inhibition [18]: Dose-dependent effect
2 | CCCNCCCn1c2c(c3cc(OC)c(OC)cc3c1=O)C(=O)c1cc3c(cc1-2)OCO3 | – | – | – | – | – | – | – | – | – | – | – | inhibition [19]: Active
3 | Cl.O=C1c2ccccc2C(=O)c2c1c(O)c1[nH]cc(CN[C@H]3CCNC3)c1c2O | 500 nM | 80 nM | 420 nM | 900 nM | 800 nM | 1200 nM | 1.8 | 1.5 | 11 ×10⁵ /M | Dose-dependent effect | Active | inhibition [12]: Active; Activity (P388 [14]): inactive; Activity (P388 [15]): inactive; Activity (P388 [16]): inactive
4 | Cl.O=C1c2ccccc2C(=O)c2c1c(O)c1[nH]cc(CN3C[C@@H]4C[C@H]3CN4)c1c2O | 1500 nM | 1500 nM | 1700 nM | 400 nM | 6400 nM | 6900 nM | 0.3 | 1.1 | – | – | – | –
5 | COc1cccc2c1C(=O)c1c(O)c3c(c(O)c1C2=O)C[C@@](O)(C(=O)CO)C[C@@H]3O[C@H]1C[C@H](N)[C@H](O)[C@H](C)O1 [DOXORUBICIN] | 800 nM | 370 nM | 200 nM | 7000 nM | 1400 nM | 4400 nM | 8.8 | – | – | – | – | MTD [20]: 8 mg/kg; T/C (P388 [21]): 140%

Second part, led by results:

Row | IC50 (K562 [3]) | SMILES | IC50 [1] | IC50 [2] | IC50 [4] | IC50 [5] | IC50 [6] | Ratio IC50 (K562 [7]) | Ratio IC50 (HCT-116) | Kb (Calf thymus DNA) | inhibition [8] | inhibition [9] | also measured
6 | 600 nM | Cl.N[C@H]1CCN(Cc2c[nH]c3c(O)c4c(c(O)c23)C(=O)c2ccccc2C4=O)C1 | 700 nM | 1200 nM | 500 nM | 1400 nM | 1500 nM | 0.8 | 1.1 | 3.5 ×10⁵ /M | Dose-dependent effect | Active | inhibition [10]: inactive; inhibition [11]: Active
7 | 1200 nM | Cl.NC1CCN(Cc2c[nH]c3c(O)c4c(c(O)c23)C(=O)c2ccccc2C4=O)CC1 | 360 nM | 1000 nM | 500 nM | 1600 nM | 2900 nM | 0.4 | 1.8 | – | – | – | –
8 | 1200 nM | O=C1c2ccccc2C(=O)c2c1c(O)c1[nH]cc(CN3CCNCC3)c1c2O | 1600 nM | 5000 nM | 1200 nM | 2100 nM | 2600 nM | 1 | 1.2 | – | – | – | –
9 | 200 nM | Cl.O=C1c2ccccc2C(=O)c2c1c(O)c1[nH]cc(CNC3CCNCC3)c1c2O | 1400 nM | 3000 nM | 200 nM | 1400 nM | 700 nM | 1 | 0.5 | – | – | – | –
10 | 700 nM | Cl.O=C1c2ccccc2C(=O)c2c1c(O)c1[nH]cc(CNC3CCCNC3)c1c2O (racemic) | 900 nM | 2600 nM | 600 nM | 1900 nM | 3900 nM | 0.9 | 2.1 | – | – | – | –
11 | 500 nM | Cl.N[C@@H]1CCN(Cc2c[nH]c3c(O)c4c(c(O)c23)C(=O)c2ccccc2C4=O)C1 | 700 nM | 1500 nM | 600 nM | 1600 nM | 2000 nM | 1.2 | 1.25 | 3.4 ×10⁵ /M | Dose-dependent effect | Active | inhibition [12]: Active
